Experimental data reported in article PMC12814486 (Bioorganic & medicinal chemistry, 2025).
≈ marks a conversion by molar mass, not a printed value.

Tests used:
Delta opioid (DOR) = Delta opioid (DOR) (Homo sapiens, UniProt P41143); assay: NIMH PDSP binding screen; conditions: read-out: Inhibition (%) Delta opioid (DOR)
mouse sEH = target: T1, mouse sEH (Mus musculus, UniProt P34914); assay: sEH inhibition assay; format: biochemical
T1 sequence (P34914 1-554): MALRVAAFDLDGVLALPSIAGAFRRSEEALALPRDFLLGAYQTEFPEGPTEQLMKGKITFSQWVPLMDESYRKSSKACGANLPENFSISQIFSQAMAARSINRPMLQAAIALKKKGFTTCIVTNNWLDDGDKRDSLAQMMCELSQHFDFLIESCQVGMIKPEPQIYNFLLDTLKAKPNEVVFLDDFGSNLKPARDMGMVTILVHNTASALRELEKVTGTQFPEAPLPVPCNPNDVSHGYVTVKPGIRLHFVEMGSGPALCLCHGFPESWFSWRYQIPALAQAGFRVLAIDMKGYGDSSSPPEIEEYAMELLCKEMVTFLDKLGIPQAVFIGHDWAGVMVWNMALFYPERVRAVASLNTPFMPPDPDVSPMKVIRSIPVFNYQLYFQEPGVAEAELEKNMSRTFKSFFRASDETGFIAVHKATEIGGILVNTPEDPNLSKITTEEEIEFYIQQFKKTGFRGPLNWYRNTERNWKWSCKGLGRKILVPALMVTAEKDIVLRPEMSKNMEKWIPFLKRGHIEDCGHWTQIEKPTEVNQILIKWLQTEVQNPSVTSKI

Solubility assay = format: physicochemical; conditions: sodium phosphate buffer, pH 7.4, aqueous buffer, kinetic from dmso stock
male Sprague-Dawley rats = assay: Home cage wheel running; format: in vivo, rat; conditions: 3 mg/kg intraperitoneal, vs vehicle, n = 8/group
5-HT2A = 5-HT2A (Homo sapiens, UniProt P28223); assay: NIMH PDSP binding screen; conditions: read-out: Inhibition (%) 5-HT2A
5-HT2A, sequence (P28223 whole entry, species assumed): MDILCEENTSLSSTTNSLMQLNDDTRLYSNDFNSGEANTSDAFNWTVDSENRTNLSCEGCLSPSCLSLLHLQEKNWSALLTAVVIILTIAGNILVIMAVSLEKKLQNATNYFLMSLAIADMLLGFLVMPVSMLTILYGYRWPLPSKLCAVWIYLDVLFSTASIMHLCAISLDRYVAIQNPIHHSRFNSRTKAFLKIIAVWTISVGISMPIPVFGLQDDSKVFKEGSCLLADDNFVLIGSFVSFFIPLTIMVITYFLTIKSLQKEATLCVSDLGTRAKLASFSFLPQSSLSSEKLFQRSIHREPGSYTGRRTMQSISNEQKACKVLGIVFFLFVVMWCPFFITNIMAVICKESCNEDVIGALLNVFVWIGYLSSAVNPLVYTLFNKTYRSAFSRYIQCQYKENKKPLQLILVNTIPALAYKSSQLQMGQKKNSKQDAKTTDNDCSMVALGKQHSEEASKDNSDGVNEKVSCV

[1] = Microsomal stability assay in liver microsomes; format: in vitro ADME; conditions: human, pH 7.4
Summary of the method: (§1)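 Test compound was taken from a 1 mM DMSO stock. It was preincubated 5 min at 37 °C with liver microsomes in 0.1 M phosphate buffer, pH 7.4. Reaction was started with an NADPH regenerating system (glucose-6-phosphate, NADPH, glucose-6-phosphate dehydrogenase, MgCl2) and quenched with methanol at 0, 10, 20, 30 and 60 min. Samples were centrifuged and read by LC-MS SIM as peak area ratio to internal standard. k = negative slope of ln ratio vs time; CLint = k/P (P = protein concentration). Duplicates or triplicates were averaged.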

[2] = Microsomal stability assay in liver microsomes; format: in vitro ADME; conditions: mouse, pH 7.4
Summary of the method: as §1

human FAAH = target: T2, human FAAH (Homo sapiens, UniProt O00519); assay: FAAH inhibition assay; format: biochemical
T2 sequence (O00519 1-579): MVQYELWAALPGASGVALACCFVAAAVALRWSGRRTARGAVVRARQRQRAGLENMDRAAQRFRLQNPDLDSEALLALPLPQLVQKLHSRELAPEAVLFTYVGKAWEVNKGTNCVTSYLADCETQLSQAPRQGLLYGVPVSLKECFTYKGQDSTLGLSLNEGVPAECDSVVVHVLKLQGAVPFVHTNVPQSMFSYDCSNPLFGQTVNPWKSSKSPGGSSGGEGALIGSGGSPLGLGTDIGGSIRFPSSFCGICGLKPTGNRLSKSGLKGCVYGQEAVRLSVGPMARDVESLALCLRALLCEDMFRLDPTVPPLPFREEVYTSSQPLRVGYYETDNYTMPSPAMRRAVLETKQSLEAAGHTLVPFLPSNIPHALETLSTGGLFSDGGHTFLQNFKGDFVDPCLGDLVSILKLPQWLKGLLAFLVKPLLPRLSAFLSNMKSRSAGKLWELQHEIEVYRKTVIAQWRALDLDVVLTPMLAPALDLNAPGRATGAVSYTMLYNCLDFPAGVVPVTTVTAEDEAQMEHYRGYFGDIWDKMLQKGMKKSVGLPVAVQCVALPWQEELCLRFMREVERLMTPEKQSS

Delta opioid (DOR), sequence (P41143 whole entry): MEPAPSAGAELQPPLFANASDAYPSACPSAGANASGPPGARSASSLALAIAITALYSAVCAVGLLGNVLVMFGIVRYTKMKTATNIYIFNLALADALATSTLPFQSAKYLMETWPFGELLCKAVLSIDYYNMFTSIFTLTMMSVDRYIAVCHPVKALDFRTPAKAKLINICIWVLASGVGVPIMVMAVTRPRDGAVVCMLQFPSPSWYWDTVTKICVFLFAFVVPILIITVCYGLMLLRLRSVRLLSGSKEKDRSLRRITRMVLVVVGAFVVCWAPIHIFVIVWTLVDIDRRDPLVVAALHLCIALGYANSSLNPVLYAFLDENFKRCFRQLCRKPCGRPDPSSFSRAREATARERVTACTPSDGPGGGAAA

For `O=C(Nc1ccc(-c2cnc3ccccc3n2)cc1)C1CCN(S(=O)(=O)c2ccccc2Cl)CC1` [Compound 4m, 1-((2-chlorophenyl)sulfonyl)-N-(4-(quinoxalin-2-yl)phenyl)piperidine-4-carboxamide], the inhibition at 10 µM (Delta opioid (DOR)) was -0.23 ± 11.9%, the IC50 (mouse sEH) was 39.1 nM and the solubility (Solubility assay) was 31 to 63 µM (≈ 15.7 to 31.9 µg/mL). For the same compound, the “wheel revolutions in the 15 min after drug injection” value (male Sprague-Dawley rats) was “significantly lower”, the inhibition at 10 µM (5-HT2A) was 1.96 ± 1.88% and the half-life at 1 µM [1] was greater than 60 min. The microsomal CLint at 1 µM [1] was 22.5 µL/min/mg, the half-life at 1 µM [2] was 32 min and the microsomal CLint at 1 µM [2] was 42.8 µL/min/mg. It also gave an IC50 (human FAAH) of 2.9 nM.
